This is a sample that favours compounds with a hit; in the whole collection about 5.8% have one here.
T cruzi growth-1 – inhibitors of T. cruzi proliferation; inhibition, % at 8.34 µM; T. cruzi beta-gal in NIH3T3, GalScreen luminescence, 90 h; AID 624255; 77,000 compounds, 5.9% hits;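 active = mean inhibition above about 93%, with at least 55% of replicates each passing it, limit read from the data, passing the limit was not always enough; inconclusive = only one of those two conditions holds; inactive = neither condition holds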
IDH1 R132H inh – blocks human IDH1 R132H reductase activity; inhibition, % at 10 µM; diaphorase/resazurin fluorescence, 60 min; 70,000 compounds, 0.18% hits; O75874; in the data active = inhibition above about 34%; inconclusive = no clear call, values can overlap the other calls; inactive = below about 11%
Target sequence (O75874 whole entry R132H): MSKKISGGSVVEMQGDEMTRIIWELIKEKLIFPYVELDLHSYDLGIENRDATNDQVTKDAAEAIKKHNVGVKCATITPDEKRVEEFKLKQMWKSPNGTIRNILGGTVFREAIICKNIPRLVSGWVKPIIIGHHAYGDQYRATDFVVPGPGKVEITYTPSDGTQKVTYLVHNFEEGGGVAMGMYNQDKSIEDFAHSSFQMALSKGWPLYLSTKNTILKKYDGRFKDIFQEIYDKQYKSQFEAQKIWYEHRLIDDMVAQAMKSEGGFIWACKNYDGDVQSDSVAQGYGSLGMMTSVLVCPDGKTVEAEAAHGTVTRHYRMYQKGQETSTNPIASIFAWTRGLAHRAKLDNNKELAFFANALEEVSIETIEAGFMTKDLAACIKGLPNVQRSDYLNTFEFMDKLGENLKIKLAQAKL
GASC1 inh – blocks human GASC-1 (KDM4C) demethylase activity | 96,000 compounds, 0.15% hits | inhibition, % at 12.5 µM | AID 720574 | Q9H3R0 | GST-KDM4C 2-372, H3K9me3 peptide, LANCE TR-FRET;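 active = mean replicate inhibition above about 25%, with at least 55% of replicates also reaching it, limit read from the data, passing the limit was not always enough; inconclusive = only one of those two conditions met; inactive = neither condition met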
Target sequence (Q9H3R0 2-372 limits assumed): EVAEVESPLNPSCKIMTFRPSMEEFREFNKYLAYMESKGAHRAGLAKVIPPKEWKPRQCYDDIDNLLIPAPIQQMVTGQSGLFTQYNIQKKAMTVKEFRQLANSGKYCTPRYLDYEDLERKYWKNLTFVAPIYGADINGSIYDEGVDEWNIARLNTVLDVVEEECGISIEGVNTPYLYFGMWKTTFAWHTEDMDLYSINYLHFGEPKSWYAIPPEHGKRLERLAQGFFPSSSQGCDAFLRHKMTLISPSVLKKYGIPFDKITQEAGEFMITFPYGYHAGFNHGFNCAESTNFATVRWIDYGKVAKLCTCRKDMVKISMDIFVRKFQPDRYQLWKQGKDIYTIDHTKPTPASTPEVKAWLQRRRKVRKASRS
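System: N-terminal GST-fused human GASC-1 (KDM4C) fragment, residues 2-372 / Amount: 10 nM GST-KDM4C in enzyme reaction / Also added: H3K9me3 peptide with Fe(II)/2OG / Times: 30 min demethylation and 1 h detection at room temperature / Signal: LANCE TR-FRET / Read-out basis: Fall in 671/618 emission ratio as inhibition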
Pf Dd2 growth – P. falciparum Dd2 growth inhibition | SYBR Green, 72 h; hits give low values | activity change, % at 10 µM | 94,000 compounds, 2.3% hits; in the data active = activity change below about -80%; inconclusive = no clear call, values can overlap the other calls
T cruzi growth-2 – inhibitors of T. cruzi proliferation; shares compounds with T cruzi growth-1; T. cruzi beta-gal in NIH3T3, GalScreen luminescence, 90 h; inhibition, % at 8.35 µM; 5,600 compounds, 72% hits; AID 651739;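 active = mean replicate inhibition above about 95% and at least 55% of replicates individually reaching it, limit read from the data; inconclusive = only one of the two criteria is met; inactive = neither criterion is met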
T cruzi growth-3 – blocks T. cruzi growth in NIH3T3 host cells; shares compounds with T cruzi growth-1; T. cruzi beta-gal in NIH3T3, GalScreen luminescence, 90 h; inhibition, % at 2.09 µM; 5,600 compounds, 21% hits; AID 651740;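 active = mean inhibition above about 95%, with at least 55% of replicates also reaching it, limit read from the data; inconclusive = meets just one of the two conditions; inactive = meets neither condition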
3T3 cytotox – kills mouse NIH/3T3 fibroblasts; shares compounds with T cruzi growth-1; NIH/3T3 viability, CellTiter-Glo ATP luminescence, 90 h; cytotoxicity (signal decrease), % at 8.35 µM; 5,600 compounds, 14% hits; AID 651742;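 active = mean signal decrease across replicates above about 35% based on untreated-well scatter, with enough replicates individually passing, limit read from the data; inconclusive = no rule stated though some were filed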
3T3 cytotox 2 – NIH/3T3 (mouse) viability loss. shares compounds with T cruzi growth-1. NIH/3T3 viability, CellTiter-Glo ATP luminescence, 90 h. inhibition, % at 24.9 µM. 5,600 compounds, 56% hits. AID 651744;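 active = mean loss of cell viability signal at or above a set limit, and enough replicates individually reaching it; inconclusive = meets only the mean limit or only the replicate share; inactive = meets neither condition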
Large screens that a line does not name were inactive (follow-up assays come after a bar, where shown); ! = a repeat was not active.

COc1ccc(-c2ccc([C@H]3[C@@H](C#N)N(C(=O)c4cccc(F)c4)[C@H]3CO)cc2)cc1	none (no result: IDH1 R132H inh)
O=C(C[C@H]1C[C@H]2c3cc(NS(=O)(=O)c4ccc(F)cc4)ccc3O[C@H]2[C@@H](CO)O1)NCc1ccc(Oc2ccccc2)cc1	T cruzi growth-1 119 | T cruzi growth-2 101 | T cruzi growth-3 inactive | 3T3 cytotox inactive | 3T3 cytotox 2 inactive
Cc1ccc(S(=O)(=O)N(C)C[C@H]2OCCCC[C@H](C)Oc3ccc(NC(=O)NC(C)C)cc3C(=O)N([C@@H](C)CO)C[C@@H]2C)cc1	none
C[C@H](CO)N1C[C@H](C)[C@@H](CN(C)Cc2ccc(-c3ccccc3)cc2)Oc2ccc(NC(=O)C3CC3)cc2CC1=O	T cruzi growth-1 104.7 | T cruzi growth-2 105.7 | T cruzi growth-3 inactive | 3T3 cytotox inactive | 3T3 cytotox 2 104.6
CN1C(=O)c2cc(NC(=O)Nc3ccccc3)ccc2OC[C@@H]2O[C@H](CC(=O)O)CC[C@@H]21	none (no result: IDH1 R132H inh, Pf Dd2 growth)
COC(=O)C[C@@H]1CC[C@@H]2[C@@H](COc3ccc(NS(=O)(=O)c4cccc(F)c4)cc3C(=O)N2C)O1	none (no result: IDH1 R132H inh)
O=C(C[C@@H]1CC[C@H]2[C@@H](COC[C@@H](O)CN2C(=O)Nc2cccc(Cl)c2)O1)N1CCCCC1	T cruzi growth-1 95 (no result: IDH1 R132H inh) | T cruzi growth-2 inactive | T cruzi growth-3 inactive | 3T3 cytotox inactive | 3T3 cytotox 2 inactive
CCNC(=O)[C@@H]1[C@@H](CO)[C@@H]2Cn3c(ccc(-c4ccncc4)c3=O)[C@@H]2N1Cc1ccc2c(c1)OCO2	none (no result: IDH1 R132H inh)
COc1cccc(S(=O)(=O)Nc2ccc3c(c2)[C@@H]2C[C@H](CC(=O)NCc4ccccc4F)O[C@@H](CO)[C@@H]2O3)c1	none
O=C(C1CCCCC1)N1C[C@@H]2[C@H](c3ccccc31)[C@H](CO)N2C(=O)c1ccccc1	none (no result: IDH1 R132H inh)
CC(C)(O)C#Cc1ccc([C@@H]2[C@@H](CO)N3CCCCN(C(=O)c4cccc(F)c4)C[C@@H]23)cc1	T cruzi growth-1 113.3 (no result: IDH1 R132H inh) | T cruzi growth-2 inactive | T cruzi growth-3 inactive | 3T3 cytotox inactive | 3T3 cytotox 2 inactive
N#Cc1ccc(-c2ccc([C@@H]3[C@H]4CN(S(=O)(=O)c5ccccc5)CCCCN4[C@H]3CO)cc2)cc1	T cruzi growth-1 100.8 (no result: IDH1 R132H inh) | T cruzi growth-2 103.3 | T cruzi growth-3 inactive | 3T3 cytotox inactive | 3T3 cytotox 2 28.9
C[C@@H]1CN([C@@H](C)CO)C(=O)c2cccc(NC(=O)CCCCCC(=O)Nc3ccccc3N)c2O[C@H]1CN(C)C	none (no result: T cruzi growth-1)
COc1ccc(NC(=O)Nc2cccc3c2O[C@H](CN(C)Cc2ccc(Cl)c(Cl)c2)[C@H](C)CN([C@H](C)CO)C3=O)cc1	none (no result: IDH1 R132H inh)
COc1ccc(S(=O)(=O)Nc2ccc3c(c2)CC(=O)N([C@H](C)CO)C[C@H](C)[C@@H](CN(C)Cc2ccccc2)O3)cc1	T cruzi growth-1 99 | T cruzi growth-2 104 | T cruzi growth-3 inactive | 3T3 cytotox inactive | 3T3 cytotox 2 inactive
COc1ccc(NC(=O)Nc2ccc3c(c2)[C@@H]2C[C@H](CC(=O)NCCc4ccccc4)O[C@@H](CO)[C@@H]2O3)cc1	T cruzi growth-1 176 | T cruzi growth-2 105 | T cruzi growth-3 inconclusive | 3T3 cytotox inactive | 3T3 cytotox 2 inactive
COC(=O)C[C@H]1CC[C@@H]2[C@H](COc3ccc(NS(=O)(=O)c4cccc(F)c4)cc3C(=O)N2C)O1	T cruzi growth-1 105 (no result: IDH1 R132H inh) | T cruzi growth-2 inactive | T cruzi growth-3 inactive | 3T3 cytotox inactive | 3T3 cytotox 2 inactive
C[C@@H]1CN([C@H](C)CO)C(=O)c2cccc(NC(=O)C3CCOCC3)c2O[C@H]1CN(C)C(=O)Nc1cccc2ccccc12	T cruzi growth-1 103 (no result: IDH1 R132H inh) | T cruzi growth-2 inactive | T cruzi growth-3 inactive | 3T3 cytotox inactive | 3T3 cytotox 2 inconclusive
COc1ccc(NC(=O)N(C)C[C@H]2Oc3cc(C#CCC(C)C)ccc3S(=O)(=O)N([C@@H](C)CO)C[C@H]2C)cc1	T cruzi growth-1 100.2 (no result: GASC1 inh) | T cruzi growth-2 107.7 | T cruzi growth-3 inactive | 3T3 cytotox inactive | 3T3 cytotox 2 58.1
C[C@H](CO)N1C[C@H](C)[C@@H](CN(C)Cc2ccc(-c3ccccc3)cc2)OCc2cnnn2CCCC1=O	T cruzi growth-1 inconclusive (no result: IDH1 R132H inh) | T cruzi growth-2 inactive | T cruzi growth-3 inactive | 3T3 cytotox inactive | 3T3 cytotox 2 51
C[C@@H]1CCCCO[C@H](CN(C)C(=O)Nc2ccc(C(F)(F)F)cc2)[C@@H](C)CN([C@@H](C)CO)C(=O)c2cc(NC(=O)NC3CCCCC3)ccc2O1	T cruzi growth-1 121.2, Pf Dd2 growth -89.5 (no result: IDH1 R132H inh) | T cruzi growth-2 105.0 | T cruzi growth-3 115.3 | 3T3 cytotox inactive | 3T3 cytotox 2 inactive
COc1ccc(-c2ccc([C@@H]3[C@H]4CN(C(=O)c5ccc6c(c5)OCO6)CCCCN4[C@H]3CO)cc2)cc1	T cruzi growth-1 112.4 (no result: IDH1 R132H inh) | T cruzi growth-2 100.7 | T cruzi growth-3 inactive | 3T3 cytotox inactive | 3T3 cytotox 2 104.5
Cc1ccccc1-c1ccc2c(c1)O[C@H](CN(C)Cc1ccncc1)[C@H](C)CN([C@H](C)CO)S2(=O)=O	none
COc1ccc(S(=O)(=O)Nc2ccc3c(c2)C(=O)N([C@@H](C)CO)C[C@H](C)[C@@H](CN(C)C(=O)Nc2ccc(F)cc2)OCCCC[C@@H](C)O3)cc1	none
CC(C)C#Cc1ccc([C@@H]2[C@@H](CO)N3CCCCN(C(=O)Nc4ccccc4)C[C@@H]23)cc1	T cruzi growth-1 106 (no result: IDH1 R132H inh) | T cruzi growth-2 112 | T cruzi growth-3 inactive | 3T3 cytotox inactive | 3T3 cytotox 2 105
C[C@H](CO)N1C[C@H](C)[C@H](CN(C)CC2CC2)Oc2c(NC(=O)CCCCCC(=O)Nc3ccccc3N)cccc2C1=O	none (no result: T cruzi growth-1)
CCN1[C@@H]2c3ccc(C4=CCCCC4)c(=O)n3C[C@H]1[C@H](CO)[C@H]2C(=O)NCCOC	none (no result: IDH1 R132H inh, Pf Dd2 growth)
C[C@@H]1CCCCO[C@@H](CN(C)S(=O)(=O)c2cccs2)[C@@H](C)CN([C@@H](C)CO)C(=O)c2cc(NC(=O)NC3CCCCC3)ccc2O1	Pf Dd2 growth inconclusive (no result: IDH1 R132H inh)
COc1cccc(S(=O)(=O)N[C@H]2CC[C@@H](CCn3cc(-c4ccccn4)nn3)O[C@@H]2CO)c1	none
C[C@H]1CN([C@@H](C)CO)C(=O)c2cccc(NC(=O)c3ccncc3)c2O[C@H]1CN(C)Cc1ccc2c(c1)OCO2	T cruzi growth-1 97 | T cruzi growth-2 108 | T cruzi growth-3 inactive | 3T3 cytotox inactive | 3T3 cytotox 2 inconclusive
C[C@@H]1CN([C@@H](C)CO)C(=O)c2cc(NC(=O)Cc3cn(C)c4ccccc34)ccc2O[C@H]1CN(C)S(=O)(=O)c1cccs1	none (no result: IDH1 R132H inh)
COc1cccc(-c2ccc([C@@H]3[C@H](CO)N4CCCCN(C(=O)c5ccc6c(c5)OCO6)C[C@@H]34)cc2)c1	T cruzi growth-1 98.0 (no result: IDH1 R132H inh) | T cruzi growth-2 106.7 | T cruzi growth-3 inactive | 3T3 cytotox inactive | 3T3 cytotox 2 102.9
CC(C)C#Cc1ccc([C@@H]2[C@H](CO)N3CCCCN(C(=O)Nc4ccccc4)C[C@@H]23)cc1	none (no result: IDH1 R132H inh)
